# Compounds with a hit are over-represented: about 6.4% of the library has one in this group of screens.
# Ecoli WT expand – growth inhibitors of E. coli BW25113 wild type. growth inhibition, % at 100 µM. 98,000 compounds, 0.15% hits. OD600 absorbance. AID 710;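 active = growth inhibition above about 50% at one test dose, limit read from the data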;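 also: growth measured after 20 h incubation at 37 °C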
# Ecoli tolC – growth inhibitors of E. coli BW25113 tolC mutant; 65,000 compounds, 2.2% hits; OD615; growth inhibition, % at 10 µM (by protocol); AID 573;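 active = growth inhibition at or above a cutoff equal to the mean over every tested compound plus 3 SD, cut at about 60% in these data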;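 also: growth measured after 20 h incubation at 37 °C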
#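 Assay system: tolC-deleted E. coli BW25113. Medium: kanamycin-containing LB broth (50 µg/mL). Dosing: 10 µM final, single dose. Timing: bacterial growth with compound for 20 h at 37 °C. Detection: A615 absorbance measurement. Read-out basis: growth inhibition in percent.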
# H69AR growth 86K – blocks growth of human H69AR lung tumor cells; H69AR lung tumor viability, ATP luminescence, 72 h; hits give low values; viability, % at 10 µM; 85,000 compounds, 6% hits; AID 598;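 active = viability at or below 40%; inactive = viability above 40%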;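 also: multidrug resistant small cell line overexpressing MRP-1 efflux transporter; 100% = mean luminescence of untreated control wells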
# Jurkat tox 60K – cytotoxic compounds reducing Jurkat cell viability; inhibition, % at 4 µM; Jurkat E6.1 viability, ATP luminescence, 48 h; 56,000 compounds, 1.2% hits;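 active = inhibition above the mean inhibition of all tested compounds plus 3 SD, cut at about 28% in these data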
# Lung fibro prol – blocks proliferation of human lung fibroblasts | LL 47 human lung fibroblast viability, ATP luminescence; hits give low values | viability, % at 10 µM | 85,000 compounds, 1.1% hits;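 active = viability at or below 50% in the single dose screen; inactive = viability above 50%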;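 also: compound exposure lasted 72 h before the ATP readout; 100% = median luminescence of untreated cell-only wells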
#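 test system = LL 47 human lung fibroblasts | amount = 1,150 fibroblasts seeded per well | medium = 15% FBS in IMEM | times = overnight cell rest, 72 h compound treatment at 37 °C | measured by = CellTiter-Glo luminescence measuring cellular ATP | read-out = viability percentage against median untreated-cell control | benchmarks = cell-only wells, no compound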
# HUVEC prolif 384 – inhibitors of human endothelial cell proliferation | HUVEC proliferation, CellTiter-Glo luminescence, 72 h; hits give low values | viability, % at 10 µM (by protocol) | 86,000 compounds, 1.1% hits;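 active = viability at or below 30%; inactive = viability above 30%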;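 also: 100% = median luminescence of DMSO-only cell control wells on each plate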
# An asterisk follows results filed as active; . = not tested or not shown.
SMILES,Ecoli WT expand,Ecoli tolC,H69AR growth 86K,Jurkat tox 60K,Lung fibro prol,HUVEC prolif 384
Clc1ccc2[nH]cc(-c3nnnn3-c3ccc4ccccc4c3)c2c1,-4,.,.,.,.,.
Cc1cc(NC(=O)c2cc3nc4c(c(C(F)(F)F)n3n2)CCc2ccccc2-4)no1,.,-3,29*,-3,103,102
COc1ccccc1OCC(=O)N(Cc1nc(-c2ccccc2)no1)C1CCCCC1,-16,62*,96,-4,95,94
Cc1ccc(S(=O)(=O)Nc2ccccc2-c2ccccc2NS(=O)(=O)c2ccc(C)cc2)cc1,-12,.,.,.,.,.
O=S1(=O)CCN(Cc2ccc(Cl)c(Cl)c2)CC1,3,.,.,.,.,.
CC(Nc1nc(N2CCCCC2)nc2ccccc12)c1ccccc1 (configuration not stated),25,.,3.2*,.,21*,3.6*
Cc1ccc(SC/C(O)=C(\C#N)c2nc3ccccc3s2)cc1,-15,83*,55,-2,92,39
COc1ccc(Nc2ncnc3c2cnn3Cc2ccccc2)cc1,.,11,83,.,92,83
Cc1cc(Nc2ccccc2)n(-c2ccccc2)n1,4,12,104,5,95,89
Cc1cc(S(=O)(=O)Nc2ccc3ccccc3c2)c(C)s1,-8,.,12*,.,72,55
COc1cccc(C(=O)Nc2cccc(NC(C)=O)c2)c1,5,0,33*,4,.,94
CC(C)CN(C(=O)c1nn(C)c(=O)c2ccccc12)c1nc2ccccc2s1,-8,.,84,.,90,110
CN1CCN(c2ccccc2NC(=O)c2ccc(-c3ccccc3)cc2)CC1,7,20,33*,-5,87,48
Cc1c(C(=O)c2no[n+]([O-])c2C(=O)c2cnn(C)c2C)cnn1C,4,-6,1.8*,-3,101,61
COc1cc(C(=O)Nc2ccc(-c3nc4cc(C)ccc4o3)c(O)c2)cc(OC)c1OC,-18,33,24*,5,85,80
CCOc1ccc2nc(NCCNC(=O)Nc3ccccc3)c(C#N)cc2c1,-6,9,28*,7,102,73
CC(=O)Nc1ccc(S(=O)(=O)N2CCN(c3cccc(C)c3C)CC2)cc1,-1,22,37*,18,93,59
COC(=O)c1sc(N)c(C(=O)OC)c1COC(=O)c1c(C)noc1C,0,13,19*,94*,54,67
CN1C(=O)C(O)(CC(=O)c2ccccn2)c2cc(Br)ccc21 (configuration not stated),14,-2,29*,8,85,59
O=C(Cc1nc(-c2ccc([N+](=O)[O-])cc2)cs1)Nc1ccccc1,-8,.,.,.,.,.
CCn1c(=O)c2c3c(sc2n2c(SCc4ccc(F)cc4)nnc12)CCCC3,.,25,16*,.,81,66
O=C(CSc1nnc(-c2ccco2)n1-c1ccccc1)N1CCc2ccccc21,.,-7,78,4,102,88
O=C(N/N=C/c1ccc(Br)cc1)c1ccccc1-n1cccc1,-4,.,21*,.,82,56
CN(C)CCCN1c2ccccc2Sc2ccc(C(F)(F)F)cc21,.,9,1.5*,.,41*,47
COc1ccc(-c2nsc3c(N4CCN(S(=O)(=O)c5ccccc5)CC4)ncnc23)cc1,.,-4,6.2*,1,90,73
SMILES,Ecoli WT expand,Ecoli tolC,H69AR growth 86K,Jurkat tox 60K,Lung fibro prol,HUVEC prolif 384
CC(Sc1nnc(-c2cccs2)n1-c1ccccc1)C(=O)NCc1ccc2c(c1)OCO2 (configuration not stated),-8,.,39*,.,103,102
CCCCCOCC(O)CCC(=O)NN (configuration not stated),2,.,.,.,.,.
CCOc1cccc(NC(=O)c2ccc(S(=O)(=O)N3CCCC3)cc2)c1,.,14,74,7,100,96
COC(=O)c1sccc1NC(=O)C1C2C=CC(O2)C1C(=O)O (configuration not stated),8,-9,92,-2,93,87
CCCOC(=O)c1ccc(NC(=O)c2cnccn2)cc1,7,-7,95,0,97,95
Cc1ccc(N=C2CCCN2Cc2ccccc2)c(C#N)c1,.,.,82,.,104,101
COCCN(CCOC)S(=O)(=O)c1ccc(C(=O)Nc2nnc(C3CC3)o2)cc1,-1,-9,87,1,93,90
COc1cc2c(cc1OC)CN(CC(=O)Nc1ccc(C#N)cc1)CC2,0,.,.,.,.,.
O=C(Nc1ccc2c(c1)nc1n2CCN(Cc2ccccc2)C1)NC1CCCCC1,1,.,20*,.,106,80
COc1ccc(N(CC(=O)Nc2nc3ccc(C)cc3s2)S(=O)(=O)c2c(C)nn(C)c2C)cc1,-5,60,15*,-6,86,73
COc1ccc(N(C2CSC2)S(=O)(=O)c2ccccc2)cc1,-7,64*,90,.,98,91
O=c1[nH]nc(Sc2ncnc3sccc23)n1CCc1ccccc1,4,17,104,4,76,69
COc1ccc(-c2nc(Cn3c(SCc4ccccc4F)nc4ccncc43)c(C)o2)cc1,-10,.,14*,.,40*,30
O=C1COc2ccc(C(=O)CSc3nnc(Cc4cccs4)n3-c3ccc(Cl)cc3)cc2N1,-12,.,27*,.,98,83
CC(C)(C)c1nnc2sc(SCC(=O)c3cccs3)nn2c1=O,0,19,14*,.,84,69
Cc1cccc(NC(=O)c2cc(NC(=O)C3CCCCC3C(=O)O)ccc2N2CCCCC2)c1 (configuration not stated),-1,76*,59,-3,104,76
Cn1c(SCC(=O)Nc2ccc(NC(=O)c3cccs3)cc2)nnc1-c1ccncc1,.,.,98,.,95,98
CCOC(=O)Nc1nnc(-c2ccc(OC)c(OC)c2)s1,0,18,85,7,99,95
CCCc1[nH]n(-c2nc3ccccc3s2)c(=O)c1C=NCCN1CCOCC1,-4,9,103,.,97,92
COC(=O)c1ccc(S(=O)(=O)N(Cc2cc3cc4c(cc3[nH]c2=O)OCO4)C2CCCCC2)cc1,.,-16,39*,-5,107,94
C[n+]1cc[nH]c1SCC(=O)c1ccccc1,-2,.,96,.,98,96
C=CCOc1c(CNc2nccs2)cccc1OCC,11,21,88,5,89,97
Cn1c(NC(=O)c2ccccc2)c(-c2ccccn2)c(=O)c2ccccc21,-7,.,96,.,105,116
CSc1nnc2c3ccccc3n(CCc3ccccc3)c2n1,0,-4,79,37*,86,73
Cc1ccc(C)c(N2C(=O)CN=C2Nc2ccccc2Cl)c1,4,-3,73,.,96,101

# Screens deposited in PubChem by several laboratories.
